Experimental data from ChEMBL document CHEMBL1145100, “Structure-activity relationship of imidazo[1,2-a]pyridines as ligands for detecting beta-amyloid plaques in the brain” (J Med Chem, 2003).

Legend:
Type in all cases: ADME, organism-based
Mus musculus [1] = assay: Biodistribution of radioactivity in normal mice (ICR) spleen after 2 hours of intravenous injection of [125I]-16(IMPY); conditions: in vivo
Outline: (§1)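 Male ICR mice, 2-3 months old, 20-30 g, under ether anesthesia, given 0.15 mL of 0.1% bovine serum albumin solution containing the [125I] tracer into the tail vein. Killed by cardiac excision at set times after injection. Organs removed and weighed, then gamma-counted. % dose per organ computed against diluted aliquots of the injected material.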

Mus musculus [2] = assay: Biodistribution of radioactivity in normal mice (ICR) spleen after 2 minutes of intravenous injection of [125I]-16(IMPY); conditions: in vivo; outline: as §1
Mus musculus [3] = assay: Biodistribution of radioactivity in normal mice (ICR) spleen after 24 hours of intravenous injection of [125I]-16(IMPY); conditions: in vivo; outline: as §1
Mus musculus [4] = assay: Biodistribution of radioactivity in normal mice (ICR) spleen after 30 minutes of intravenous injection of [125I]-16(IMPY); conditions: in vivo, 0.5 h; outline: as §1
Mus musculus [5] = assay: Biodistribution of radioactivity in normal mice (ICR) spleen after 6 hours of intravenous injection of [125I]-16(IMPY); conditions: in vivo; outline: as §1
Mus musculus [6] = assay: Biodistribution of radioactivity in normal mice blood after 1 hour of intravenous injection of [125I]-16(IMPY); conditions: in vivo; outline: as §1
Mus musculus [7] = assay: Biodistribution of radioactivity in normal mice blood after 2 hours of intravenous injection of [125I]-16(IMPY); conditions: in vivo; outline: as §1
Mus musculus [8] = assay: Biodistribution of radioactivity in normal mice blood after 2 minutes of intravenous injection of [125I]-16(IMPY); conditions: in vivo
Outline: (§2)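 Male ICR mice (2-3 months old, 20-30 g) under ether anesthesia; 0.15 mL of 0.1% bovine serum albumin solution containing the iodine-125 tracer injected into the tail vein. Mice killed by cardiac excision at set times. Organs removed, weighed and gamma-counted. Percent dose per organ derived against diluted aliquots of the injectate.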

Mus musculus [9] = assay: Biodistribution of radioactivity in normal mice blood after 24 hours of intravenous injection of [125I]-16(IMPY); conditions: in vivo; outline: as §2
Mus musculus [10] = assay: Biodistribution of radioactivity in normal mice blood after 30 minutes of intravenous injection of [125I]-16(IMPY); conditions: in vivo, 0.5 h; outline: as §2
Mus musculus [11] = assay: Biodistribution of radioactivity in normal mice blood after 6 hours of intravenous injection of [125I]-16(IMPY); conditions: in vivo; outline: as §2
Mus musculus [12] = assay: Biodistribution of radioactivity in normal mice (ICR) brain after 1 hour of intravenous injection of [125I]-16(IMPY); conditions: in vivo; outline: as §1
Mus musculus [13] = assay: Biodistribution of radioactivity in normal mice (ICR) brain after 2 hours of intravenous injection of [125I]-16(IMPY); conditions: in vivo; outline: as §1
Mus musculus [14] = assay: Biodistribution of radioactivity in normal mice (ICR) brain after 2 minutes of intravenous injection of [125I]-16(IMPY); conditions: in vivo; outline: as §1
Mus musculus [15] = assay: Biodistribution of radioactivity in normal mice (ICR) brain after 24 hours of intravenous injection of [125I]-16(IMPY); conditions: in vivo; outline: as §1
Mus musculus [16] = assay: Biodistribution of radioactivity in normal mice (ICR) brain after 30 minutes of intravenous injection of [125I]-16(IMPY); conditions: in vivo, 0.5 h; outline: as §1
Mus musculus [17] = assay: Biodistribution of radioactivity in normal mice (ICR) brain after 6 hours of intravenous injection of [125I]-16(IMPY); conditions: in vivo; outline: as §1
Mus musculus [18] = assay: Biodistribution of radioactivity in normal mice (ICR) heart after 2 hours of intravenous injection of [125I]-16(IMPY); conditions: in vivo; outline: as §1
Mus musculus [19] = assay: Biodistribution of radioactivity in normal mice (ICR) heart after 2 minutes of intravenous injection of [125I]-16(IMPY); conditions: in vivo; outline: as §1
Mus musculus [20] = assay: Biodistribution of radioactivity in normal mice (ICR) heart after 24 hours of intravenous injection of [125I]-16(IMPY); conditions: in vivo; outline: as §1
Mus musculus [21] = assay: Biodistribution of radioactivity in normal mice (ICR) heart after 30 minutes of intravenous injection of [125I]-16(IMPY); conditions: in vivo, 0.5 h; outline: as §1
Mus musculus [22] = assay: Biodistribution of radioactivity in normal mice (ICR) heart after 6 hours of intravenous injection of [125I]-16(IMPY); conditions: in vivo; outline: as §1
Mus musculus [23] = assay: Biodistribution of radioactivity in normal mice (ICR) kidney after 1 hour of intravenous injection of [125I]-16(IMPY); conditions: in vivo; outline: as §1
Mus musculus [24] = assay: Biodistribution of radioactivity in normal mice (ICR) kidney after 2 hours of intravenous injection of [125I]-16(IMPY); conditions: in vivo; outline: as §1
Mus musculus [25] = assay: Biodistribution of radioactivity in normal mice (ICR) kidney after 2 minutes of intravenous injection of [125I]-16(IMPY); conditions: in vivo; outline: as §1
Mus musculus [26] = assay: Biodistribution of radioactivity in normal mice (ICR) kidney after 24 hours of intravenous injection of [125I]-16(IMPY); conditions: in vivo; outline: as §1
Mus musculus [27] = assay: Biodistribution of radioactivity in normal mice (ICR) heart after 1 hour of intravenous injection of [125I]-16(IMPY); conditions: in vivo; outline: as §1

Compound: CN(C)c1ccc(-c2cn3cc(I)ccc3n2)cc1
- Dose/organ (Mus musculus [1]): 0.05%
- Dose/organ (Mus musculus [2]): 0.4%
- Dose/organ (Mus musculus [3]): 0.01%
- Dose/organ (Mus musculus [4]): 0.09%
- Dose/organ (Mus musculus [5]): 0.04%
- Dose/organ (Mus musculus [6]): 2.5%
- Dose/organ (Mus musculus [7]): 1.82%
- Dose/organ (Mus musculus [8]): 6.41%
- Dose/organ (Mus musculus [9]): 0.18%
- Dose/organ (Mus musculus [10]): 2.44%
- Dose/organ (Mus musculus [11]): 1.4%
- Dose/organ (Mus musculus [12]): 0.21%
- Dose/organ (Mus musculus [13]): 0.14%
- Dose/organ (Mus musculus [14]): 2.88%
- Dose/organ (Mus musculus [15]): 0.02%
- Dose/organ (Mus musculus [16]): 0.26%
- Dose/organ (Mus musculus [17]): 0.06%
- Dose/organ (Mus musculus [18]): 0.08%
- Dose/organ (Mus musculus [19]): 0.79%
- Dose/organ (Mus musculus [20]): 0.01%
- Dose/organ (Mus musculus [21]): 0.16%
- Dose/organ (Mus musculus [22]): 0.04%
- Dose/organ (Mus musculus [23]): 1.17%
- Dose/organ (Mus musculus [24]): 0.53%
- Dose/organ (Mus musculus [25]): 4.75%
- Dose/organ (Mus musculus [26]): 0.05%
- Dose/organ (Mus musculus [27]): 0.12%
